According to ChEMBL document CHEMBL3600374, “Dual inhibitors of the dengue and West Nile virus NS2B-NS3 proteases: Synthesis, biological evaluation and docking studies of novel peptide-hybrids” (Bioorg Med Chem, 2015):
Active and inactive are the calls of the source. No cut-off for these calls is given here.

What was measured:
dengue virus type 2 [1] = assay: Inhibition of DENV serotype 2 NS2B-NS3 protease expressed in Escherichia coli BL21 lambda (DE3) cells using Abz-Nle-Lys-Arg-Arg-Ser-3-(NO2)Tyr as substrate at 50 uM preincubated for 15 mins followed by substrate addition measured for 15 mins by FRET assay relative to control
[2] = Inhibition of DENV serotype 2 NS2B-NS3 protease expressed in Escherichia coli BL21 lambda (DE3) cells using Abz-Nle-Lys-Arg-Arg-Ser-3-(NO2)Tyr as substrate preincubated for 15 mins followed by substrate addition measured for 15 mins by FRET assay; design: species or system dengue virus type 2
In short: (§1)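 IC50 by FRET assay at substrate 50 μM; DENV protease at 100 nM, WNV protease at 150 nM. Measured in triplicate.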

[3] = molecular target: Genome polyprotein (West Nile virus) (UniProt P06935); assay: Inhibition of WNV NS2B-NS3 protease expressed in Escherichia coli BL21 lambda (DE3) cells using Abz-Gly-Leu-Lys-Arg-Gly-Gly-3-(NO2)Tyr as substrate at 50 uM preincubated for 15 mins followed by substrate addition measured for 15 mins by FRET assay relative to control
Genome polyprotein [4] = molecular target: T1, Genome polyprotein (West Nile virus, UniProt P06935); assay: Inhibition of WNV NS2B-NS3 protease expressed in Escherichia coli BL21 lambda (DE3) cells using Abz-Gly-Leu-Lys-Arg-Gly-Gly-3-(NO2)Tyr as substrate preincubated for 15 mins followed by substrate addition measured for 15 mins by FRET assay; in short: as §1
[5] = molecular target: Prothrombin (Homo sapiens) (UniProt P00734); assay: Inhibition of thrombin (unknown origin) using Boc-Val-Pro-Arg-AMC as substrate at 25 uM preincubated for 15 mins followed by substrate addition measured for 10 mins by FRET assay relative to control
Genome polyprotein [6] = molecular target: T1, Genome polyprotein; assay: Competitive inhibition of WNV NS2B-NS3 protease expressed in Escherichia coli BL21 lambda (DE3) cells using Abz-Gly-Leu-Lys-Arg-Gly-Gly-3-(NO2)Tyr as substrate preincubated for 15 mins followed by substrate addition measured for 15 mins by Cheng-Prusoff plot analysis
In short: (§2)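 WNV protease, FRET read-out. Substrate at 50, 100, 150, 200 μM; inhibitor at 0, 0.5, 1, 2, 3, 4, 5, 6 μM; triplicates repeated three times, 12 outliers of 288 values excluded. Ki taken from the Cheng-Prusoff plot (Y-intercept of IC50 vs substrate) or the Dixon plot (mean of line intersections).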

Genome polyprotein [7] = molecular target: T1, Genome polyprotein; assay: Inhibition of WNV NS2B-NS3 protease expressed in Escherichia coli BL21 lambda (DE3) cells using Abz-Gly-Leu-Lys-Arg-Gly-Gly-3-(NO2)Tyr as substrate preincubated for 15 mins followed by substrate addition measured for 15 mins by Dixon plot analysis; in short: as §2
[8] = molecular target: Genome polyprotein (West Nile virus) (UniProt P06935); assay: Competitive inhibition of WNV NS2B-NS3 protease expressed in Escherichia coli BL21 lambda (DE3) cells using Abz-Gly-Leu-Lys-Arg-Gly-Gly-3-(NO2)Tyr as substrate at 0.5 to 6 uM preincubated for 15 mins followed by substrate addition measured for 15 mins by Cheng-Prusoff plot analysis; in short: as §2
dengue virus type 2 [9] = assay: Inhibition of DENV serotype 2 NS2B-NS3 protease expressed in Escherichia coli BL21 lambda (DE3) cells by HPLC-based assay
dengue virus type 2 [10] = assay: Binding affinity to DENV serotype 2 NS2B-NS3 protease expressed in Escherichia coli BL21 lambda (DE3) cells by fluorescence quenching assay in absence of DENV protease inhibitor aprotinin
In short: (§3)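 DENV protease held at 1 μM, aprotinin at 10 μM, inhibitor at 0, 0.5, 1, 2, 5, 10, 20, 30, 40, 48 μM. Read-out is the intrinsic Trp50 fluorescence of the protease, measured with and without aprotinin. Readings with aprotinin corrected for aprotinin's own fluorescence.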

dengue virus type 2 [11] = assay: Binding affinity to DENV serotype 2 NS2B-NS3 protease expressed in Escherichia coli BL21 lambda (DE3) cells at 0.5 to 48 uM by fluorescence quenching assay in presence of DENV protease inhibitor aprotinin; in short: as §3
[12] = Competitive inhibition of DENV serotype 2 NS2B-NS3 protease expressed in Escherichia coli BL21 lambda (DE3) cells using Abz-Nle-Lys-Arg-Arg-Ser-3-(NO2)Tyr as substrate preincubated for 15 mins followed by substrate addition measured for 15 mins by Cheng-Prusoff plot analysis; design: species or system dengue virus type 2
In short: (§4)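 DENV serotype 2 protease, FRET read-out. Substrate at 50, 100, 150, 200 μM; inhibitor at 0, 0.25, 0.5, 1, 1.5, 2, 2.5, 3 μM; triplicates, two outliers of 96 values excluded. Ki taken from the Cheng-Prusoff plot (IC50 vs substrate, Y-intercept), the Dixon plot (mean of line intersections), or the Cornish-Bowden plot.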

[13] = Inhibition of DENV serotype 2 NS2B-NS3 protease expressed in Escherichia coli BL21 lambda (DE3) cells using Abz-Nle-Lys-Arg-Arg-Ser-3-(NO2)Tyr as substrate preincubated for 15 mins followed by substrate addition measured for 15 mins by Dixon plot analysis; design: species or system dengue virus type 2; in short: as §4
dengue virus type 2 [14] = assay: Competitive inhibition of DENV serotype 2 NS2B-NS3 protease expressed in Escherichia coli BL21 lambda (DE3) cells using Abz-Nle-Lys-Arg-Arg-Ser-3-(NO2)Tyr as substrate at 0.25 to 3 uM preincubated for 15 mins followed by substrate addition measured for 15 mins by Cornish-Bowden plot analysis; in short: as §4

T1 sequence (P06935 1371-1501 limits assumed): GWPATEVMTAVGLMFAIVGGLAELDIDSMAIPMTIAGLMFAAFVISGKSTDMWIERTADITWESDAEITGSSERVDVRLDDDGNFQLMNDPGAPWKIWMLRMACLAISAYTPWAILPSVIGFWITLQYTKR
T1 sequence (P06935 1502-2120 limits assumed): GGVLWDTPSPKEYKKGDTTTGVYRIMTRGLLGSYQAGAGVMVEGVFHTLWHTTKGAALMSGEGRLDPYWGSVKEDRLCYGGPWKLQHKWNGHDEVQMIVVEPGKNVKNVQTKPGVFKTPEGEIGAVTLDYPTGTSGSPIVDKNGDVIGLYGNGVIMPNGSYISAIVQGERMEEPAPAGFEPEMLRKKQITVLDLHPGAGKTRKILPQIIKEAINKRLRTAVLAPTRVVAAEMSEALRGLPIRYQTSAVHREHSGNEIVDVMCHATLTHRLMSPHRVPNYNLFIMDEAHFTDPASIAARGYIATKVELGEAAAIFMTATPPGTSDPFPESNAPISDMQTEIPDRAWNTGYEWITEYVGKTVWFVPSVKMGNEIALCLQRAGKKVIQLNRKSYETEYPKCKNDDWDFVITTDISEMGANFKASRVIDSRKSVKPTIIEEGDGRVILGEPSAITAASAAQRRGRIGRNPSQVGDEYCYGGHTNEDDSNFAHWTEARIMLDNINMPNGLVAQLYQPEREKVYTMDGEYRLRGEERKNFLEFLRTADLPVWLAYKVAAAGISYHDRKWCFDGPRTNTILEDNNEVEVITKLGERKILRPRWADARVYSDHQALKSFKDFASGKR
Genome polyprotein (West Nile virus), sequence (P06935 whole entry): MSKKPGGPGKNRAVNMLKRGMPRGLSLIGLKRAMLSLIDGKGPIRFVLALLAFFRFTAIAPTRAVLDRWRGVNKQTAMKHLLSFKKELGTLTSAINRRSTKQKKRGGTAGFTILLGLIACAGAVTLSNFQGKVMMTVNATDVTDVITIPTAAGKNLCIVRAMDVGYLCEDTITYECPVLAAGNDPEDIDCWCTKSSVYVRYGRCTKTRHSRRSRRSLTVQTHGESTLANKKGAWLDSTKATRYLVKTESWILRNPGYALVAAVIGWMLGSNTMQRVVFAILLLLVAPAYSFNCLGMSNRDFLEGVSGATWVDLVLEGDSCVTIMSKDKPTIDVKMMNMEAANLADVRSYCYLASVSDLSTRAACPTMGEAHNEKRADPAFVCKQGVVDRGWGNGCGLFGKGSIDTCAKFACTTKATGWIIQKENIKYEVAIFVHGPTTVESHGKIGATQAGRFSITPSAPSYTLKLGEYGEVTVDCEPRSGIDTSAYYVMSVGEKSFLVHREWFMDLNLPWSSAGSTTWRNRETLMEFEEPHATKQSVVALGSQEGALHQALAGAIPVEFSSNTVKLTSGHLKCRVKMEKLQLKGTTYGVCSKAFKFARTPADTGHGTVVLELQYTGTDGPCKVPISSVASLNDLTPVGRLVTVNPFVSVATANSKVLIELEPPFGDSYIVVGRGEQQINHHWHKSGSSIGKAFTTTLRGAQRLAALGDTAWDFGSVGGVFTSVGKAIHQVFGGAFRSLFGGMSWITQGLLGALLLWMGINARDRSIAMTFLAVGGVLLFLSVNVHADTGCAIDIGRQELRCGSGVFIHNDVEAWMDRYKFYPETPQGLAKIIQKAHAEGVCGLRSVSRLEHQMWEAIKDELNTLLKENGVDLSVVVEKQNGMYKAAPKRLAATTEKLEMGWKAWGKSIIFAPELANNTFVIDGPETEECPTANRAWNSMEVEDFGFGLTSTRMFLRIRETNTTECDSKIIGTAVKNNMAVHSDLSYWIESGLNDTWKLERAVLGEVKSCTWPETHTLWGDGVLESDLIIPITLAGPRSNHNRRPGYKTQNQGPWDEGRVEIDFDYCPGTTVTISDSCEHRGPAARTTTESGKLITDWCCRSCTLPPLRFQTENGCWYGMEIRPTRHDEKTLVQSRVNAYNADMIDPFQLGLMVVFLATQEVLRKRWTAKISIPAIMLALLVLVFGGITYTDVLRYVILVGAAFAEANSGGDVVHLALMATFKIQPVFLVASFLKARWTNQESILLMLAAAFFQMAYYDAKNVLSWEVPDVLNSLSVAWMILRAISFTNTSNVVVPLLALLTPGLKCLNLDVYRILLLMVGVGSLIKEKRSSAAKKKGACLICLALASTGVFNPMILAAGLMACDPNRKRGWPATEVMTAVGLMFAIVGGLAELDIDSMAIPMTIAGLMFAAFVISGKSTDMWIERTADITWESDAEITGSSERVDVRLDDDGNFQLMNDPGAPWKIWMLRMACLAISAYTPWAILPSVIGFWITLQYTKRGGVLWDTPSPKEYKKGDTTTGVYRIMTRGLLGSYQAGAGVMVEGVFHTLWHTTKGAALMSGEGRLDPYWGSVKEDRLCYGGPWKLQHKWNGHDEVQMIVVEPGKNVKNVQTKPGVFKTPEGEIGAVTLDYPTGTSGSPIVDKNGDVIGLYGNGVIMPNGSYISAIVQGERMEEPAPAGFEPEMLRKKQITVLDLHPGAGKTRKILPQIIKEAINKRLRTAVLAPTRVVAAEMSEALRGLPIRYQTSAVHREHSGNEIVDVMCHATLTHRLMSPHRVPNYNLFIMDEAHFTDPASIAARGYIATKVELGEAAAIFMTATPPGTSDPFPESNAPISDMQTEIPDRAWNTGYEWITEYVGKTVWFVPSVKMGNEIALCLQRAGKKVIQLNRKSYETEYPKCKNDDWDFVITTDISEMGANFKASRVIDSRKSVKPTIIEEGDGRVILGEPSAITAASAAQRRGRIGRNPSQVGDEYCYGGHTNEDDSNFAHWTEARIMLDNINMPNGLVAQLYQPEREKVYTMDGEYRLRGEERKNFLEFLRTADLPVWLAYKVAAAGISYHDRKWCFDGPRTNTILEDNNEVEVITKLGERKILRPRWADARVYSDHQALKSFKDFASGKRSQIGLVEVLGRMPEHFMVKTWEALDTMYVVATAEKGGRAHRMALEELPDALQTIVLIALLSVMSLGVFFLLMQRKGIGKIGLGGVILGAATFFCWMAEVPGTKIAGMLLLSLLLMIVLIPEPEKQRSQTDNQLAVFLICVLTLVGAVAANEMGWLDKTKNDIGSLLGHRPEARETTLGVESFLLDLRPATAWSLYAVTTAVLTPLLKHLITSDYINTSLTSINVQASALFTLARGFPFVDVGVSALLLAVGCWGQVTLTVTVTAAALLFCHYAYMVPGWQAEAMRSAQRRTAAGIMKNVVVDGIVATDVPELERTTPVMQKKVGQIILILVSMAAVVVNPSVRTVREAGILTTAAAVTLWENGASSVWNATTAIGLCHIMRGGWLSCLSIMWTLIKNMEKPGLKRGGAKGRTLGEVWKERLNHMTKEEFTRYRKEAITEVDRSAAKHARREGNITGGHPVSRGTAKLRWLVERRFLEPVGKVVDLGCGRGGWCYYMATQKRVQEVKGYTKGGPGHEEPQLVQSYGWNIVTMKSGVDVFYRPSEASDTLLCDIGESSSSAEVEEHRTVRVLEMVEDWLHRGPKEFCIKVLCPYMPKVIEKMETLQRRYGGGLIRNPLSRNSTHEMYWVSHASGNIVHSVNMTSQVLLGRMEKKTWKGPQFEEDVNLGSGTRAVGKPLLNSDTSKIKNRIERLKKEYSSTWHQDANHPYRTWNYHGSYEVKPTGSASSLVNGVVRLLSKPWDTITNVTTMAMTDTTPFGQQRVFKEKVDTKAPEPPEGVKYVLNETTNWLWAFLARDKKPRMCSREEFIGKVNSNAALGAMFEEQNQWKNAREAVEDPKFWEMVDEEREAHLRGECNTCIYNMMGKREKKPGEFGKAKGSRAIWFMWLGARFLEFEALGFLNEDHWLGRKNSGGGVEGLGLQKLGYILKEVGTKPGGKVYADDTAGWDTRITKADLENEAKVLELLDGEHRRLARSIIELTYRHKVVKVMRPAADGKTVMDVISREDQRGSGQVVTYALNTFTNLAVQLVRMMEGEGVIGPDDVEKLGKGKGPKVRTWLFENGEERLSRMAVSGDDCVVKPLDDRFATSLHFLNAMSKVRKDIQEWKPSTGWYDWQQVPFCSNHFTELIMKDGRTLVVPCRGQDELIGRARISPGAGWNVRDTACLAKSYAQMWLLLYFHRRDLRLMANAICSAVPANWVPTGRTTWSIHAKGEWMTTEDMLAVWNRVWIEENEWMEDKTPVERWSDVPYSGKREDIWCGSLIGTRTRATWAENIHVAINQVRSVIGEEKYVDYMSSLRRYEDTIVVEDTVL

SMILES | inhibition (dengue virus type 2 [1]) | IC50 [2] [nM] | inhibition [3] | IC50 (Genome polyprotein [4]) [nM] | inhibition [5] | also measured
N=C(N)NCCC[C@H](NC(=O)c1ccc(/C=C2\SC(=O)N(CC34CC5CC(CC(C5)C3)C4)C2=O)cc1)C(=O)N[C@@H](CCCCN)C(=O)N[C@H](C(N)=O)c1ccccc1 | 102% | 740 | 107% | 1270 | 6.6% | 
CCC(CC)CN1C(=O)S/C(=C\c2ccc(C(=O)N[C@@H](CCCNC(=N)N)C(=O)N[C@@H](CCCCN)C(=O)N[C@H](C(N)=O)c3ccccc3)cc2)C1=O | 100% | 650 | 99.2% | 1350 | 8.7% | 
CC(C)CCN1C(=O)S/C(=C\c2ccc(C(=O)N[C@@H](CCCNC(=N)N)C(=O)N[C@@H](CCCCN)C(=O)N[C@H](C(N)=O)c3ccccc3)cc2)C1=O | 100% | 900 | 95.4% | 1760 | 7.3% | 
CC(C)N1C(=O)S/C(=C\c2ccc(C(=O)N[C@@H](CCCNC(=N)N)C(=O)N[C@@H](CCCCN)C(=O)N[C@H](C(N)=O)c3ccccc3)cc2)C1=O | 99.1% | 470 | 94.4% | 3590 | 8.5% | 
CC(C)(C)CN1C(=O)S/C(=C\c2ccc(C(=O)N[C@@H](CCCNC(=N)N)C(=O)N[C@@H](CCCCN)C(=O)N[C@H](C(N)=O)c3ccccc3)cc2)C1=O | 101% | 580 | 93.5% | 2030 | 9.7% | 
C#CCCCN1C(=O)S/C(=C\c2ccc(C(=O)N[C@@H](CCCNC(=N)N)C(=O)N[C@@H](CCCCN)C(=O)N[C@H](C(N)=O)c3ccccc3)cc2)C1=O | 103% | 850 | 105% | 2750 | 10.4% | 
N=C(N)NCCC[C@H](NC(=O)c1ccc(/C=C2\SC(=O)N(CC3CCCC3)C2=O)cc1)C(=O)N[C@@H](CCCCN)C(=O)N[C@H](C(N)=O)c1ccccc1 | 100% | 850 | 98.8% | 1010 | 10.1% | 
N=C(N)NCCC[C@H](NC(=O)c1ccc(/C=C2\SC(=O)N(CCC3CCCCC3)C2=O)cc1)C(=O)N[C@@H](CCCCN)C(=O)N[C@H](C(N)=O)c1ccccc1 | 99.9% | 1920 | 101% | 1130 | 7.3% | 
N=C(N)NCCC[C@H](NC(=O)c1ccc(/C=C2\SC(=O)N(CC3CCCCC3)C2=O)cc1)C(=O)N[C@@H](CCCCN)C(=O)N[C@H](C(N)=O)c1ccccc1 | 99.3% | 1050 | 99.6% | 750 | 6.9% | Ki (Genome polyprotein [6]): 1300 nM; Ki (Genome polyprotein [7]): 820 nM; inhibition [8]: Active
CC(C)(C)CCN1C(=O)S/C(=C\c2ccc(C(=O)N[C@@H](CCCNC(=N)N)C(=O)N[C@@H](CCCCN)C(=O)N[C@H](C(N)=O)c3ccccc3)cc2)C1=O | 101% | 510 | 98.9% | 1910 | 9.7% | 
CCC(CC)N1C(=O)S/C(=C\c2ccc(C(=O)O)cc2)C1=O | 11.2% |  | 40.7% |  |  | inhibition (dengue virus type 2 [9]): inactive
CCC(CC)N1C(=O)S/C(=C\c2ccc(C(=O)N[C@@H](CCCNC(=N)N)C(=O)N[C@@H](CCCCN)C(=O)N[C@H](C(N)=O)c3ccccc3)cc2)C1=O | 99.3% | 740 | 95% | 1120 | 8% | 
N=C(N)NCCC[C@H](NC(=O)c1ccc(/C=C2\SC(=O)N(C3CCCCC3)C2=O)cc1)C(=O)N[C@@H](CCCCN)C(=O)N[C@H](C(N)=O)c1ccccc1 | 101% | 790 | 98% | 1710 | 9.5% | 
C#CCCN1C(=O)S/C(=C\c2ccc(C(=O)O)cc2)C1=O | inactive |  | 20.8% |  |  | inhibition (dengue virus type 2 [9]): inactive
C#CCCN1C(=O)S/C(=C\c2ccc(C(=O)N[C@@H](CCCNC(=N)N)C(=O)N[C@@H](CCCCN)C(=O)N[C@H](C(N)=O)c3ccccc3)cc2)C1=O | 99.9% | 460 | 97.8% | 2120 | 13% | Activity (dengue virus type 2 [10]): Dose-dependent effect; Activity (dengue virus type 2 [11]): inactive; Ki [12]: 400 nM; Ki [13]: 100 nM; inhibition (dengue virus type 2 [14]): Active
CC(C)N1C(=O)S/C(=C\c2ccc(C(=O)O)cc2)C1=O | 16.3% |  | 34.8% |  |  | inhibition (dengue virus type 2 [9]): inactive
N=C(N)NCCC[C@H](NC(=O)c1ccc(/C=C2\SC(=O)N(C3CCC3)C2=O)cc1)C(=O)N[C@@H](CCCCN)C(=O)N[C@H](C(N)=O)c1ccccc1 | 100% | 620 | 95.3% | 1690 | 4.7% | 
C#CCN1C(=O)S/C(=C\c2ccc(C(=O)N[C@@H](CCCNC(=N)N)C(=O)N[C@@H](CCCCN)C(=O)N[C@H](C(N)=O)c3ccccc3)cc2)C1=O | 99.2% | 990 | 93.1% | 2360 | 10.9% | 
N=C(N)NCCC[C@H](NC(=O)c1ccc(/C=C2\SC(=O)N(CC3CCC3)C2=O)cc1)C(=O)N[C@@H](CCCCN)C(=O)N[C@H](C(N)=O)c1ccccc1 | 99.7% | 780 | 95.9% | 1390 | 8% | 
O=C(O)c1ccc(/C=C2\SC(=O)N(CC34CC5CC(CC(C5)C3)C4)C2=O)cc1 | inactive |  | inactive |  |  | inhibition (dengue virus type 2 [9]): inactive
O=C(O)c1ccc(/C=C2\SC(=O)N(CC3CCCC3)C2=O)cc1 | 15.9% |  | 32.4% |  |  | inhibition (dengue virus type 2 [9]): inactive
CC(C)(C)CN1C(=O)S/C(=C\c2ccc(C(=O)O)cc2)C1=O | 13.1% |  | 41.1% |  |  | inhibition (dengue virus type 2 [9]): inactive
N=C(N)NCCC[C@H](NC(=O)c1ccc(/C=C2\SC(=O)N(C3CCCCCC3)C2=O)cc1)C(=O)N[C@@H](CCCCN)C(=O)N[C@H](C(N)=O)c1ccccc1 | 100% | 830 | 101% | 2110 | 11.5% | 
CCC(C)N1C(=O)S/C(=C\c2ccc(C(=O)N[C@@H](CCCNC(=N)N)C(=O)N[C@@H](CCCCN)C(=O)N[C@H](C(N)=O)c3ccccc3)cc2)C1=O (some centres undefined) | 102% | 920 | 92.8% | 2500 | 38.9% | 
CC(C)CN1C(=O)S/C(=C\c2ccc(C(=O)N[C@@H](CCCNC(=N)N)C(=O)N[C@@H](CCCCN)C(=O)N[C@H](C(N)=O)c3ccccc3)cc2)C1=O | 99.6% | 1010 | 90.7% | 6240 | inactive | 
O=C(O)c1ccc(/C=C2\SC(=O)N(CC3CCCCC3)C2=O)cc1 | 23% |  | 35% |  |  | inhibition (dengue virus type 2 [9]): inactive
